According to ChEMBL document CHEMBL1151428, “Capability of 11 antipneumococcal antibiotics to select for resistance by multistep and single-step methodologies” (2007):
≈ marks a conversion by molar mass, not a printed value.

Key:
Type in all cases: functional
Streptococcus pneumoniae [1] = assay: Antimicrobial activity against drug-resistant Streptococcus pneumoniae isolate 2527 after 14 passages with gemifloxacin measured after 10 antibiotic-free subculture by multi-step resistance selection technique
In short: (§1)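 Mutants selected by daily broth passage in subinhibitory drug in cation-adjusted Mueller-Hinton broth with 5% lysed horse blood. Stability was tested by 10 daily passages on blood agar without antibiotic, then macrodilution MIC.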

Streptococcus pneumoniae [2] = assay: Antimicrobial activity against drug-resistant Streptococcus pneumoniae isolate 1635 after 14 passages with azithromycin measured after 10 antibiotic-free subculture by multi-step resistance selection technique; in short: as §1
Streptococcus pneumoniae [3] = assay: Antimicrobial activity against drug-resistant Streptococcus pneumoniae isolate 1077 after 15 passages with Telithromycin measured after 10 antibiotic-free subculture by multi-step resistance selection technique; in short: as §1
Streptococcus pneumoniae [4] = assay: Antimicrobial activity against drug-resistant Streptococcus pneumoniae isolate 1635 by NCCLS M7-A7 method
Streptococcus pneumoniae [5] = assay: Antimicrobial activity against drug-resistant Streptococcus pneumoniae isolate 2527 after 50 passages by multi-step resistance selection technique
In short: (§2)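 Daily serial passage in subinhibitory drug levels in 1 ml cation-adjusted Mueller-Hinton broth with 5% lysed horse blood; fresh broth for tigecycline. Each day, 10 μl were taken from the tube one to two dilutions below the MIC whose turbidity matched the growth control, and used to set the next MIC. […] MIC by macrodilution.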

Streptococcus pneumoniae [6] = assay: Antimicrobial activity against drug-resistant Streptococcus pneumoniae isolate 24 after 14 passages with Telithromycin measured after 10 antibiotic-free subculture by multi-step resistance selection technique; in short: as §1
Streptococcus pneumoniae [7] = assay: Antimicrobial activity against drug-resistant Streptococcus pneumoniae isolate 3413 after 50 passages by multi-step resistance selection technique
In short: (§3)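 Daily serial passage in subinhibitory drug levels in 1 ml cation-adjusted Mueller-Hinton broth with 5% lysed horse blood; fresh broth for tigecycline. Each day, 10 μl were taken from the tube one to two dilutions below the MIC whose turbidity matched the growth control, and used to set the next MIC. MIC by macrodilution.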

Streptococcus pneumoniae [8] = assay: Antimicrobial activity against drug-resistant Streptococcus pneumoniae isolate 3413 by NCCLS M7-A7 method
Streptococcus pneumoniae [9] = assay: Antimicrobial activity against drug-resistant Streptococcus pneumoniae isolate 1635 after 49 passages with clarithromycin measured after 10 antibiotic-free subculture by multi-step resistance selection technique
Streptococcus pneumoniae [10] = assay: Antimicrobial activity against drug-resistant Streptococcus pneumoniae isolate 1076 after 14 passages with Telithromycin measured after 10 antibiotic-free subculture by multi-step resistance selection technique; in short: as §1
Streptococcus pneumoniae [11] = assay: Antimicrobial activity against drug-resistant Streptococcus pneumoniae isolate 24 after 50 passages with moxifloxacin measured after 10 antibiotic-free subculture by multi-step resistance selection technique; in short: as §1
Streptococcus pneumoniae [12] = assay: Antimicrobial activity against drug-resistant Streptococcus pneumoniae isolate 3243 after 33 passages with azithromycin measured after 10 antibiotic-free subculture by multi-step resistance selection technique; in short: as §1
Streptococcus pneumoniae [13] = assay: Antimicrobial activity against drug-resistant Streptococcus pneumoniae isolate 1076 after 35 passages with moxifloxacin measured after 10 antibiotic-free subculture by multi-step resistance selection technique; in short: as §1
Streptococcus pneumoniae [14] = assay: Antimicrobial activity against drug-resistant Streptococcus pneumoniae isolate 3413 after 30 passages with Telithromycin measured after 10 antibiotic-free subculture by multi-step resistance selection technique; in short: as §1
Streptococcus pneumoniae [15] = assay: Antimicrobial activity against drug-resistant Streptococcus pneumoniae isolate 1635 after 49 passages by multi-step resistance selection technique; in short: as §2
Streptococcus pneumoniae [16] = assay: Antimicrobial activity against drug-resistant Streptococcus pneumoniae isolate 3665 after 26 passages by multi-step resistance selection technique
In short: (§4)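 Daily serial passage in broth at subinhibitory drug levels: 1 ml cation-adjusted Mueller-Hinton broth with 5% lysed horse blood; fresh broth for tigecycline. Each day 10 μl inoculum taken from the tube one to two dilutions below MIC matching growth-control turbidity, used to set next MIC. Continued until ≥8-fold MIC rise, minimum 14, maximum 50 passages; MIC read by macrodilution.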

Streptococcus pneumoniae [17] = assay: Antimicrobial activity against drug-resistant Streptococcus pneumoniae isolate 3009 after 21 passages with gemifloxacin measured after 10 antibiotic-free subculture by multi-step resistance selection technique; in short: as §1
Streptococcus pneumoniae [18] = assay: Antimicrobial activity against drug-resistant Streptococcus pneumoniae isolate 3009 after 25 passages by multi-step resistance selection technique; in short: as §2
Streptococcus pneumoniae [19] = assay: Antimicrobial activity against drug-resistant Streptococcus pneumoniae isolate 3274 after 50 passages by multi-step resistance selection technique; in short: as §3
Streptococcus pneumoniae [20] = assay: Antimicrobial activity against drug-resistant Streptococcus pneumoniae isolate 3243 by NCCLS M7-A7 method
Streptococcus pneumoniae [21] = assay: Antimicrobial activity against drug-resistant Streptococcus pneumoniae isolate 3274 after 48 passages with Telithromycin measured after 10 antibiotic-free subculture by multi-step resistance selection technique; in short: as §1
Streptococcus pneumoniae [22] = assay: Antimicrobial activity against drug-resistant Streptococcus pneumoniae isolate 1635 after 14 passages with clindamycin measured after 10 antibiotic-free subculture by multi-step resistance selection technique
Streptococcus pneumoniae [23] = assay: Antimicrobial activity against drug-resistant Streptococcus pneumoniae isolate 1077 after 29 passages with azithromycin measured after 10 antibiotic-free subculture by multi-step resistance selection technique; in short: as §1
Streptococcus pneumoniae [24] = assay: Antimicrobial activity against drug-resistant Streptococcus pneumoniae isolate 3676 by NCCLS M7-A7 method
Streptococcus pneumoniae [25] = assay: Antimicrobial activity against drug-resistant Streptococcus pneumoniae isolate 1076 by NCCLS M7-A7 method
Streptococcus pneumoniae [26] = assay: Antimicrobial activity against drug-resistant Streptococcus pneumoniae isolate 3665 after 26 passages with clarithromycin measured after 10 antibiotic-free subculture by multi-step resistance selection technique
Streptococcus pneumoniae [27] = assay: Antimicrobial activity against drug-resistant Streptococcus pneumoniae isolate 24 by NCCLS M7-A7 method
Streptococcus pneumoniae [28] = assay: Antimicrobial activity against drug-resistant Streptococcus pneumoniae isolate 1077 by NCCLS M7-A7 method
Streptococcus pneumoniae [29] = assay: Antimicrobial activity against drug-resistant Streptococcus pneumoniae isolate 3665 after 38 passages with moxifloxacin measured after 10 antibiotic-free subculture by multi-step resistance selection technique
Streptococcus pneumoniae [30] = assay: Antimicrobial activity against drug-resistant Streptococcus pneumoniae isolate 3243 after 41 passages by multi-step resistance selection technique; in short: as §2
Streptococcus pneumoniae [31] = assay: Antimicrobial activity against drug-resistant Streptococcus pneumoniae isolate 2527 after 20 passages with azithromycin measured after 10 antibiotic-free subculture by multi-step resistance selection technique; in short: as §1
Streptococcus pneumoniae [32] = assay: Antimicrobial activity against drug-resistant Streptococcus pneumoniae isolate 3243 after 20 passages with moxifloxacin measured after 10 antibiotic-free subculture by multi-step resistance selection technique; in short: as §1
Streptococcus pneumoniae [33] = assay: Antimicrobial activity against drug-resistant Streptococcus pneumoniae isolate 3665 after 14 passages with Telithromycin measured after 10 antibiotic-free subculture by multi-step resistance selection technique
Streptococcus pneumoniae [34] = assay: Antimicrobial activity against drug-resistant Streptococcus pneumoniae isolate 2527 by NCCLS M7-A7 method
Streptococcus pneumoniae [35] = assay: Antimicrobial activity against drug-resistant Streptococcus pneumoniae isolate 3676 after 14 passages with Telithromycin measured after 10 antibiotic-free subculture by multi-step resistance selection technique
Streptococcus pneumoniae [36] = assay: Antimicrobial activity against drug-resistant Streptococcus pneumoniae isolate 3665 by NCCLS M7-A7 method
Streptococcus pneumoniae [37] = assay: Antimicrobial activity against drug-resistant Streptococcus pneumoniae isolate 3009 after 19 passages with moxifloxacin measured after 10 antibiotic-free subculture by multi-step resistance selection technique; in short: as §1
Streptococcus pneumoniae [38] = assay: Antimicrobial activity against drug-resistant Streptococcus pneumoniae isolate 37 by NCCLS M7-A7 method
Streptococcus pneumoniae [39] = assay: Antimicrobial activity against drug-resistant Streptococcus pneumoniae isolate 1077 after 50 passages by multi-step resistance selection technique; in short: as §3
Streptococcus pneumoniae [40] = assay: Antimicrobial activity against drug-resistant Streptococcus pneumoniae isolate 3676 after 44 passages with clarithromycin measured after 10 antibiotic-free subculture by multi-step resistance selection technique
Streptococcus pneumoniae [41] = assay: Antimicrobial activity against drug-resistant Streptococcus pneumoniae isolate 3243 after 41 passages with clarithromycin measured after 10 antibiotic-free subculture by multi-step resistance selection technique
Streptococcus pneumoniae [42] = assay: Antimicrobial activity against drug-resistant Streptococcus pneumoniae isolate 3243 after 29 passages with Telithromycin measured after 10 antibiotic-free subculture by multi-step resistance selection technique; in short: as §1
Streptococcus pneumoniae [43] = assay: Antimicrobial activity against drug-resistant Streptococcus pneumoniae isolate 3009 after 25 passages with clarithromycin measured after 10 antibiotic-free subculture by multi-step resistance selection technique
Streptococcus pneumoniae [44] = assay: Antimicrobial activity against drug-resistant Streptococcus pneumoniae isolate 3676 after 44 passages by multi-step resistance selection technique; in short: as §4
Streptococcus pneumoniae [45] = assay: Antimicrobial activity against drug-resistant Streptococcus pneumoniae isolate 3009 by NCCLS M7-A7 method
Streptococcus pneumoniae [46] = assay: Antimicrobial activity against drug-resistant Streptococcus pneumoniae isolate 3676 after 50 passages with moxifloxacin measured after 10 antibiotic-free subculture by multi-step resistance selection technique
Streptococcus pneumoniae [47] = assay: Antimicrobial activity against drug-resistant Streptococcus pneumoniae isolate 3009 after 18 passages with levofloxacin measured after 10 antibiotic-free subculture by multi-step resistance selection technique; in short: as §1
Streptococcus pneumoniae [48] = assay: Antimicrobial activity against drug-resistant Streptococcus pneumoniae isolate 37 after 14 passages with Telithromycin measured after 10 antibiotic-free subculture by multi-step resistance selection technique
Streptococcus pneumoniae [49] = assay: Antimicrobial activity against drug-resistant Streptococcus pneumoniae isolate 3274 by NCCLS M7-A7 method
Streptococcus pneumoniae [50] = assay: Antimicrobial activity against drug-resistant Streptococcus pneumoniae isolate 1077 after 49 passages with clindamycin measured after 10 antibiotic-free subculture by multi-step resistance selection technique

CC[C@H]1OC(=O)[C@H](C)[C@@H](O[C@H]2C[C@@](C)(OC)[C@@H](O)[C@H](C)O2)[C@H](C)[C@@H](O[C@@H]2O[C@H](C)C[C@H](N(C)C)[C@H]2O)[C@](C)(OC)C[C@@H](C)C(=O)[C@H](C)[C@@H](O)[C@]1(C)O [CLARITHROMYCIN] showed an MIC (Streptococcus pneumoniae [1]) of 0.016 µg/mL (≈ 0.0214 µM), an MIC (Streptococcus pneumoniae [2]) greater than 64 µg/mL and an MIC (Streptococcus pneumoniae [3]) greater than 64 µg/mL. For the same compound, the MIC (Streptococcus pneumoniae [4]) was 0.5 µg/mL (≈ 0.668 µM), the MIC (Streptococcus pneumoniae [5]) was 0.016 µg/mL (≈ 0.0214 µM) and the MIC (Streptococcus pneumoniae [6]) was greater than 64 µg/mL. The MIC (Streptococcus pneumoniae [7]) was 8 µg/mL (≈ 10.7 µM), the MIC (Streptococcus pneumoniae [8]) was 8 µg/mL (≈ 10.7 µM) and the MIC (Streptococcus pneumoniae [9]) was greater than 64 µg/mL. The MIC (Streptococcus pneumoniae [10]) was greater than 64 µg/mL, the MIC (Streptococcus pneumoniae [11]) was greater than 64 µg/mL and the MIC (Streptococcus pneumoniae [12]) was 0.5 µg/mL (≈ 0.668 µM). It also gave an MIC (Streptococcus pneumoniae [13]) greater than 64 µg/mL, an MIC (Streptococcus pneumoniae [14]) of 16 µg/mL (≈ 21.4 µM) and an MIC (Streptococcus pneumoniae [15]) greater than 64 µg/mL. It also gave an MIC (Streptococcus pneumoniae [16]) of 16 µg/mL (≈ 21.4 µM), an MIC (Streptococcus pneumoniae [17]) of 16 µg/mL (≈ 21.4 µM) and an MIC (Streptococcus pneumoniae [18]) greater than 64 µg/mL. For the same compound, the MIC (Streptococcus pneumoniae [19]) was 0.03 µg/mL (≈ 0.0401 µM), the MIC (Streptococcus pneumoniae [20]) was 0.016 µg/mL (≈ 0.0214 µM) and the MIC (Streptococcus pneumoniae [21]) was 1 µg/mL (≈ 1.34 µM). The MIC (Streptococcus pneumoniae [22]) was 0.5 µg/mL (≈ 0.668 µM), the MIC (Streptococcus pneumoniae [23]) was greater than 64 µg/mL and the MIC (Streptococcus pneumoniae [24]) was 4 µg/mL (≈ 5.35 µM). For the same compound, the MIC (Streptococcus pneumoniae [25]) was greater than 64 µg/mL, the MIC (Streptococcus pneumoniae [26]) was 8 µg/mL (≈ 10.7 µM) and the MIC (Streptococcus pneumoniae [27]) was greater than 64 µg/mL. For the same compound, the MIC (Streptococcus pneumoniae [28]) was 0.016 µg/mL (≈ 0.0214 µM), the MIC (Streptococcus pneumoniae [29]) was 2 µg/mL (≈ 2.67 µM) and the MIC (Streptococcus pneumoniae [30]) was 0.25 µg/mL (≈ 0.334 µM). For the same compound, the MIC (Streptococcus pneumoniae [31]) was 16 µg/mL (≈ 21.4 µM), the MIC (Streptococcus pneumoniae [32]) was 0.004 µg/mL (≈ 0.00535 µM) and the MIC (Streptococcus pneumoniae [33]) was 2 µg/mL (≈ 2.67 µM). For the same compound, the MIC (Streptococcus pneumoniae [34]) was 0.008 µg/mL (≈ 0.0107 µM), the MIC (Streptococcus pneumoniae [35]) was 2 µg/mL (≈ 2.67 µM) and the MIC (Streptococcus pneumoniae [36]) was 2 µg/mL (≈ 2.67 µM). For the same compound, the MIC (Streptococcus pneumoniae [37]) was 8 µg/mL (≈ 10.7 µM), the MIC (Streptococcus pneumoniae [38]) was greater than 64 µg/mL and the MIC (Streptococcus pneumoniae [39]) was 0.008 µg/mL (≈ 0.0107 µM). For the same compound, the MIC (Streptococcus pneumoniae [40]) was 16 µg/mL (≈ 21.4 µM), the MIC (Streptococcus pneumoniae [41]) was 0.25 µg/mL (≈ 0.334 µM) and the MIC (Streptococcus pneumoniae [42]) was greater than 64 µg/mL. It also gave an MIC (Streptococcus pneumoniae [43]) of 64 µg/mL (≈ 85.6 µM), an MIC (Streptococcus pneumoniae [44]) of 32 µg/mL (≈ 42.8 µM) and an MIC (Streptococcus pneumoniae [45]) of 16 µg/mL (≈ 21.4 µM). For the same compound, the MIC (Streptococcus pneumoniae [46]) was 4 µg/mL (≈ 5.35 µM), the MIC (Streptococcus pneumoniae [47]) was 8 µg/mL (≈ 10.7 µM) and the MIC (Streptococcus pneumoniae [48]) was greater than 64 µg/mL. The MIC (Streptococcus pneumoniae [49]) was 0.008 µg/mL (≈ 0.0107 µM) and the MIC (Streptococcus pneumoniae [50]) was greater than 64 µg/mL.
